{"data": "Assay results from different studies", "target": "Serine/threonine-protein kinase PLK3 (PLK3, Homo sapiens, UniProt Q9H4B4)", "note": "Lines come from different studies, so protocols differ."}
{"SMILES": "C#Cc1cc(-c2cc(Nc3nc(N[C@@H](C)c4ccc(F)cn4)ncc3Cl)n[nH]2)ccc1C=O", "test": "enzyme activity, inhibitor", "setting": "0.2 µM", "quantity": "inhibition", "result": "12.9%"}
{"SMILES": "C=CC(=O)N1CCC([C@@H]2CCNc3c(C(N)=O)c(-c4ccc(Oc5ccccc5)cc4)nn32)CC1", "test": "enzyme activity, inhibitor", "setting": "1 µM", "quantity": "inhibition", "result": "2%"}
{"SMILES": "CCCCC(=O)Nc1ccc(-c2ccc3ncn(CCC)c(=O)c3c2)cn1", "test": "binding, competition with immobilised ligand", "setting": "0.5 µM", "quantity": "remaining binding", "result": "98%"}
{"SMILES": "C[C@H]1CC[C@H](n2c3cnccc3c3cnc(Nc4ccc5c(n4)CCN(C(=O)CO)C5)nc32)CC1", "test": "cell-free assay", "setting": "1 µM", "quantity": "remaining signal", "result": "100%"}
{"SMILES": "COc1ccc2oc(-c3ccc4nc(N)oc4c3)c/c(=N\\c3ccccc3NC(=O)CCN)c2c1", "test": "binding", "setting": "1 µM", "quantity": "remaining binding", "result": "101%"}
{"SMILES": "COc1ccc2[nH]c3c4[nH]c5ccc(OC)cc5c4c4c(c3c2c1)C(=O)NC4=O", "test": "binding", "setting": "1 µM", "quantity": "remaining binding", "result": "88%"}
{"SMILES": "N#Cc1ccc(NC(=O)Nc2ccccc2)cc1", "test": "cell-free assay, competition with immobilised ligand", "setting": "25 µM", "quantity": "remaining binding", "result": "88%"}
{"SMILES": "C#Cc1cnc(Nc2ccnc(CO)c2)nc1Nc1ccccc1S(C)(=O)=NC#N (stereo not shown)", "test": "cell-free assay", "setting": "1 µM", "quantity": "remaining signal", "result": "34%"}
{"SMILES": "C1=C/COCc2cc(ccc2OCCN2CCCC2)Nc2nccc(n2)-c2cccc(c2)COC/1", "test": "binding", "setting": "0.1 µM", "quantity": "remaining binding", "result": "99%"}
{"SMILES": "CC#CC(=O)N1CCC[C@H]1c1nc(-c2ccc(C(=O)Nc3ccccn3)cc2)c2c(N)nccn12", "test": "enzyme activity, inhibitor", "setting": "1 µM", "quantity": "inhibition", "result": "0%"}
